Legend:
Assay type in all cases: functional
Mus musculus [1] = test: Antitumor activity was determined for average 7-day weight change against P-388 leukemia in mice at a dose of 600 mg/kg
How it was run: (§1)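 Male B6D2F1J mice given 10⁶ P-388 cells ip on day 0, then treated ip once daily on days 1-4 (qd × 4), 5 mice per dose group. Compounds dosed in sterile saline, except one lipophilic thioether given in 10% Tween 80. Mice weighed on days 1 and 7; mean weight per mouse on day 1 and 7-day weight change reported in g and as percent.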

Mus musculus [2] = test: Antitumor activity was determined for average 7-day weight change against P-388 leukemia in mice at a dose of 340 mg/kg; how it was run: as §1
Mus musculus [3] = test: Antitumor activity was determined for median survival of mice against P-388 leukemia in mice at a dose of 170 mg/kg
How it was run: (§2)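 Male B6D2F1J mice implanted ip with 10⁶ P-388 cells on day 0; test agents given ip on days 1–4 (qd × 4) in sterile saline, or in 10% Tween 80 for the lipophilic thioether. Groups of 5 treated mice, with 10–17 untreated controls per experiment. Mice weighed on days 1 and 7 to give the 7-day weight change in g and %. Survival recorded in days as median and range.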

Mus musculus [4] = test: Antitumor activity was determined for average 7-day weight change against P-388 leukemia in mice at a dose of 680 mg/kg; how it was run: as §1
Mus musculus [5] = test: Antitumor activity was determined for 7-day average percent weight change against P-388 leukemia in mice at a dose of 75 mg/kg; how it was run: as §1
Mus musculus [6] = test: Percent increase in life span against P-388 leukemia in mice was determined at a dose of 170 mg/kg; settings: P388
How it was run: (§3)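 Male B6D2F1J mice, 5 per dose group, received 10⁶ P-388 cells ip on day 0. Dosing was ip qd × 4 on days 1-4 in sterile saline, or 10% Tween 80 for the butyl thioether. Median survival times of treated (T) and untreated control (C, 10-17 mice) groups were compared: %ILS = [(T/C) − 1]100. Weights taken on days 1 and 7.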

Mus musculus [7] = test: Antitumor activity was determined for 7-day average percent weight change against P-388 leukemia in mice at a dose of 85 mg/kg; how it was run: as §1
Mus musculus [8] = test: Antitumor activity was determined for survival range of mice against P-388 leukemia in mice at a dose of 75 mg/kg
How it was run: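 Male B6D2F1J mice, 5 per dose group, implanted ip with 10⁶ P-388 leukemia cells on day 0. Drug given ip daily on days 1-4 (qd × 4) in sterile saline, or in 10% Tween 80 for the butyl thioether. Survival range recorded in days. Untreated control groups had 10-17 animals per experiment. Mice weighed on days 1 and 7.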

Mus musculus [9] = test: Antitumor activity was determined for survival range of mice against P-388 leukemia in mice at a dose of 680 mg/kg; how it was run: as §2
Mus musculus [10] = test: Antitumor activity was determined for 7-day average percent weight change against P-388 leukemia in mice at a dose of 340 mg/kg; how it was run: as §1
Mus musculus [11] = test: Antitumor activity was determined for average 7-day weight change against P-388 leukemia in mice at a dose of 170 mg/kg; how it was run: as §1
Mus musculus [12] = test: Antitumor activity was determined for survival range of mice against P-388 leukemia in mice at a dose of 300 mg/kg; how it was run: as §2
Mus musculus [13] = test: Antitumor activity was determined for median survival of mice against P-388 leukemia in mice at a dose of 75 mg/kg; how it was run: as §2
Mus musculus [14] = test: Antitumor activity was determined for average weight on day 1 against P-388 leukemia in mice at a dose of 85 mg/kg
How it was run: (§4)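 Male B6D2F1J mice, groups of 5, inoculated ip with 10⁶ P-388 cells on day 0. Drug given ip on days 1-4 (qd × 4) in sterile saline, or in 10% Tween 80 for the poorly water-soluble thioether. Average weight per mouse recorded on day 1, with reweighing on day 7 for percent weight change. Untreated control groups had 10-17 animals per experiment.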

Mus musculus [15] = test: Antitumor activity was determined for survival range of mice against P-388 leukemia in mice at a dose of 600 mg/kg; how it was run: as §2
Mus musculus [16] = test: Antitumor activity was determined for survival range of mice against P-388 leukemia in mice at a dose of 170 mg/kg; how it was run: as §2
Mus musculus [17] = test: Antitumor activity was determined for average 7-day weight change against P-388 leukemia in mice at a dose of 75 mg/kg; how it was run: as §1
Mus musculus [18] = test: Antitumor activity was determined for median survival of mice against P-388 leukemia in mice at a dose of 340 mg/kg; how it was run: as §2
Mus musculus [19] = test: Antitumor activity was determined for 7-day average percent weight change against P-388 leukemia in mice at a dose of 170 mg/kg; how it was run: as §1
Mus musculus [20] = test: Antitumor activity was determined for median survival of mice against P-388 leukemia in mice at a dose of 85 mg/kg; how it was run: as §2
Mus musculus [21] = test: Antitumor activity was determined for average weight on day 1 against P-388 leukemia in mice at a dose of 680 mg/kg; how it was run: as §4
L1210 = test: Evaluated for cytotoxicity against L1210 mouse leukemia cells; settings: read-out: ID50 (the source's name)
How it was run: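 L1210 murine leukemia cells in Eagle's minimal essential medium with 15% fetal calf serum, streptomycin (100 μg/mL), penicillin (100 units/mL) and 0.05 mM 2-mercaptoethanol. Cells counted by Coulter counter after 48 h exposure. ID50 is the 50% growth-inhibitory dose. Triplicate assays, standard deviation ±10%.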

Mus musculus [22] = test: Antitumor activity was determined for average weight on day 1 against P-388 leukemia in mice at a dose of 170 mg/kg; how it was run: as §4
Mus musculus [23] = test: Antitumor activity was determined for median survival of mice against P-388 leukemia in mice at a dose of 150 mg/kg; how it was run: as §2
Mus musculus [24] = test: Percent increase in life span against P-388 leukemia in mice was determined at a dose of 680 mg/kg; settings: P388; how it was run: as §3
Mus musculus [25] = test: Antitumor activity was determined for average weight on day 1 against P-388 leukemia in mice at a dose of 600 mg/kg; how it was run: as §4
Mus musculus [26] = test: Antitumor activity was determined for 7-day average percent weight change against P-388 leukemia in mice at a dose of 680 mg/kg; how it was run: as §1
Mus musculus [27] = test: Percent increase in life span against P-388 leukemia in mice was determined at a dose of 150 mg/kg; settings: P388; how it was run: as §3
Mus musculus [28] = test: Percent increase in life span against P-388 leukemia in mice was determined at a dose of 85 mg/kg; settings: P388; how it was run: as §3
Mus musculus [29] = test: Antitumor activity was determined for average 7-day weight change against P-388 leukemia in mice at a dose of 85 mg/kg; how it was run: as §1
Mus musculus [30] = test: Antitumor activity was determined for 7-day average percent weight change against P-388 leukemia in mice at a dose of 600 mg/kg; how it was run: as §1
Mus musculus [31] = test: Antitumor activity was determined for average weight on day 1 against P-388 leukemia in mice at a dose of 340 mg/kg; how it was run: as §4
Mus musculus [32] = test: Antitumor activity was determined for 7-day average percent weight change against P-388 leukemia in mice at a dose of 300 mg/kg; how it was run: as §1
Mus musculus [33] = test: Antitumor activity was determined for survival range of mice against P-388 leukemia in mice at a dose of 150 mg/kg; how it was run: as §2
Mus musculus [34] = test: Antitumor activity was determined for survival range of mice against P-388 leukemia in mice at a dose of 340 mg/kg; how it was run: as §2
Mus musculus [35] = test: Percent increase in life span against P-388 leukemia in mice was determined at a dose of 75 mg/kg; settings: P388; how it was run: as §3

CC[C@H]1OC(n2cc(F)c(=O)[nH]c2=O)[C@H](O)[C@@H]1O (stereo partly specified)
Average weight (Mus musculus [1]): -2.4 g mouse-1
Average weight (Mus musculus [2]): 1.4 g mouse-1
Survival median (Mus musculus [3]): 14
Average weight (Mus musculus [4]): -1.4 g mouse-1
Weight change (Mus musculus [5]): 9%
ILS at 170 mg/kg (Mus musculus [6]): 27%
Weight change (Mus musculus [7]): 5%
Survival range (Mus musculus [8]): 14
Survival range (Mus musculus [9]): 16
Weight change (Mus musculus [10]): 5%
Average weight (Mus musculus [11]): 1.6 g mouse-1
Survival range (Mus musculus [12]): 17
Survival median (Mus musculus [13]): 15
Average weight (Mus musculus [14]): 26.2 g mouse-1
Survival range (Mus musculus [15]): 17
Survival range (Mus musculus [16]): 13
Average weight (Mus musculus [17]): 2 g mouse-1
Survival median (Mus musculus [18]): 16
Weight change (Mus musculus [19]): 6%
Survival median (Mus musculus [20]): 13
Average weight (Mus musculus [21]): 25.8 g mouse-1
IC50 (L1210): 19 µM
Average weight (Mus musculus [22]): 26.4 g mouse-1
Survival median (Mus musculus [23]): 17
ILS at 680 mg/kg (Mus musculus [24]): 54%
Average weight (Mus musculus [25]): 23.2 g mouse-1
Weight change (Mus musculus [26]): -5%
ILS at 150 mg/kg (Mus musculus [27]): 54%
ILS at 85 mg/kg (Mus musculus [28]): 18%
Average weight (Mus musculus [29]): 1.2 g mouse-1
Weight change (Mus musculus [30]): -10%
Average weight (Mus musculus [31]): 27.8 g mouse-1
Weight change (Mus musculus [32]): 3%
Survival range (Mus musculus [33]): 15
Survival range (Mus musculus [34]): 15
ILS at 75 mg/kg (Mus musculus [35]): 36%
